Values joined by “and” are separate entries in the source; they are usually repeats but may differ in a detail not shown here. Identical values can stand only once.
System: Fibroblast
Assay: Multiplex assay against human fibroblast
Format: toxicity, cell-based
Conditions: number of replicates 2
In short: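 Compound was added to live cells that had been stained at seeding with Hoechst33342, BioTracker Green Microtubule Cytoskeleton Dye, MitoTracker Red and Annexin V Alexa Fluor 680, and imaging followed on a CQ1 microscope at 37°C and 5% CO2. CellPathfinder machine-learning gating divided cells into Hoechst high-intensity objects or normal cells, normal cells into healthy, pyknosed or fragmented nuclei, and pyknosed cells into mitotic or apoptotic. Tubulin, mitochondrial-mass and membrane-permeability phenotypes are per cents of healthy-nucleus cells.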

[1] = 12 h, 1 µM, compound concentration 1 uM
[2] = 12 h, 10 µM, compound concentration 10 uM
[3] = 24 h, 1 µM, compound concentration 1 uM
[4] = 24 h, 10 µM, compound concentration 10 uM
[5] = 48 h, 1 µM, compound concentration 1 uM
[6] = 48 h, 10 µM, compound concentration 10 uM

CC(C)NC(=O)[C@H]1CCC[C@H]1Nc1nc(Nc2ccc(C(=O)N(C)C3CCN(C)CC3)cc2)ncc1Cl
Population Apoptotic (%) [1]: 45% and 33% | Population Fragmented Nuclei (%) [1]: 7% and 8% | Population Healthy Nuclei (%) [1]: 62% and 61% | Population Hoechst High Intensity Objects (%) [1]: 0% | Population Membrane Permeable-Phenotype (%) [1]: 8% | Population Mitochondria Different-Phenotype (%) [1]: 0% and 2% | Population Mitotic Cells (%) [1]: 54% and 66% | Population Normal (%) [1]: 100% | Population Pyknosed Nuclei (%) [1]: 30% and 29% | Population Tubulin-Different-Phenotype (%) [1]: 20% and 12% | Total Cell Count [1]: 109 and 134 | Population Apoptotic (%) [2]: 62% and 51% | Population Fragmented Nuclei (%) [2]: 19% and 12% | Population Healthy Nuclei (%) [2]: 62% and 75% | Population Hoechst High Intensity Objects (%) [2]: 0% | Population Membrane Permeable-Phenotype (%) [2]: 0% and 4% | Population Mitochondria Different-Phenotype (%) [2]: 3% and 6% | Population Mitotic Cells (%) [2]: 37% and 48% | Population Normal (%) [2]: 100% | Population Pyknosed Nuclei (%) [2]: 18% and 12% | Population Tubulin-Different-Phenotype (%) [2]: 51% and 44% | Total Cell Count [2]: 177 and 250 | Population Apoptotic (%) [3]: 48% and 58% | Population Fragmented Nuclei (%) [3]: 8% and 10% | Population Healthy Nuclei (%) [3]: 60% and 59% | Population Hoechst High Intensity Objects (%) [3]: 0% | Population Membrane Permeable-Phenotype (%) [3]: 14% and 7% | Population Mitochondria Different-Phenotype (%) [3]: 0% | Population Mitotic Cells (%) [3]: 51% and 41% | Population Normal (%) [3]: 100% | Population Pyknosed Nuclei (%) [3]: 30% | Population Tubulin-Different-Phenotype (%) [3]: 16% and 13% | Total Cell Count [3]: 127 and 136 | Population Apoptotic (%) [4]: 65% and 66% | Population Fragmented Nuclei (%) [4]: 16% and 13% | Population Healthy Nuclei (%) [4]: 64% and 71% | Population Hoechst High Intensity Objects (%) [4]: 0% | Population Membrane Permeable-Phenotype (%) [4]: 2% and 0% | Population Mitochondria Different-Phenotype (%) [4]: 9% and 6% | Population Mitotic Cells (%) [4]: 34% and 33% | Population Normal (%) [4]: 100% | Population Pyknosed Nuclei (%) [4]: 18% and 15% | Population Tubulin-Different-Phenotype (%) [4]: 40% and 28% | Total Cell Count [4]: 171 and 258 | Population Apoptotic (%) [5]: 67% and 75% | Population Fragmented Nuclei (%) [5]: 14% | Population Healthy Nuclei (%) [5]: 62% and 59% | Population Hoechst High Intensity Objects (%) [5]: 0% | Population Membrane Permeable-Phenotype (%) [5]: 8% and 4% | Population Mitochondria Different-Phenotype (%) [5]: 0% and 1% | Population Mitotic Cells (%) [5]: 32% and 24% | Population Normal (%) [5]: 100% | Population Pyknosed Nuclei (%) [5]: 22% and 26% | Population Tubulin-Different-Phenotype (%) [5]: 15% and 11% | Total Cell Count [5]: 127 and 141 | Population Apoptotic (%) [6]: 78% and 82% | Population Fragmented Nuclei (%) [6]: 17% and 12% | Population Healthy Nuclei (%) [6]: 64% and 69% | Population Hoechst High Intensity Objects (%) [6]: 0% | Population Membrane Permeable-Phenotype (%) [6]: 4% and 5% | Population Mitochondria Different-Phenotype (%) [6]: 6% and 2% | Population Mitotic Cells (%) [6]: 21% and 17% | Population Normal (%) [6]: 99% and 100% | Population Pyknosed Nuclei (%) [6]: 17% and 18% | Population Tubulin-Different-Phenotype (%) [6]: 36% and 18% | Total Cell Count [6]: 160 and 243

Cn1cc(-c2ccc(-c3cncc(Cl)c3N3CCC4(CCNC4=O)CC3)cc2)cn1
Population Apoptotic (%) [1]: 34% and 44% | Population Fragmented Nuclei (%) [1]: 3% and 11% | Population Healthy Nuclei (%) [1]: 66% and 70% | Population Hoechst High Intensity Objects (%) [1]: 0% | Population Membrane Permeable-Phenotype (%) [1]: 9% and 5% | Population Mitochondria Different-Phenotype (%) [1]: 0% and 2% | Population Mitotic Cells (%) [1]: 66% and 55% | Population Normal (%) [1]: 100% | Population Pyknosed Nuclei (%) [1]: 30% and 18% | Population Tubulin-Different-Phenotype (%) [1]: 22% and 16% | Total Cell Count [1]: 162 and 230 | Population Apoptotic (%) [2]: 25% and 39% | Population Fragmented Nuclei (%) [2]: 14% and 11% | Population Healthy Nuclei (%) [2]: 67% and 71% | Population Hoechst High Intensity Objects (%) [2]: 0% | Population Membrane Permeable-Phenotype (%) [2]: 18% and 13% | Population Mitochondria Different-Phenotype (%) [2]: 3% and 4% | Population Mitotic Cells (%) [2]: 74% and 60% | Population Normal (%) [2]: 100% | Population Pyknosed Nuclei (%) [2]: 17% and 16% | Population Tubulin-Different-Phenotype (%) [2]: 84% and 65% | Total Cell Count [2]: 196 and 203 | Population Apoptotic (%) [3]: 45% and 50% | Population Fragmented Nuclei (%) [3]: 7% and 13% | Population Healthy Nuclei (%) [3]: 38% and 57% | Population Hoechst High Intensity Objects (%) [3]: 0% | Population Membrane Permeable-Phenotype (%) [3]: 21% and 8% | Population Mitochondria Different-Phenotype (%) [3]: 3% and 2% | Population Mitotic Cells (%) [3]: 54% and 49% | Population Normal (%) [3]: 99% | Population Pyknosed Nuclei (%) [3]: 53% and 28% | Population Tubulin-Different-Phenotype (%) [3]: 41% and 21% | Total Cell Count [3]: 157 and 229 | Population Apoptotic (%) [4]: 44% and 56% | Population Fragmented Nuclei (%) [4]: 24% and 22% | Population Healthy Nuclei (%) [4]: 62% and 64% | Population Hoechst High Intensity Objects (%) [4]: 0% | Population Membrane Permeable-Phenotype (%) [4]: 15% and 7% | Population Mitochondria Different-Phenotype (%) [4]: 8% and 7% | Population Mitotic Cells (%) [4]: 55% and 43% | Population Normal (%) [4]: 99% and 100% | Population Pyknosed Nuclei (%) [4]: 13% and 12% | Population Tubulin-Different-Phenotype (%) [4]: 82% and 73% | Total Cell Count [4]: 204 and 232 | Population Apoptotic (%) [5]: 69% and 58% | Population Fragmented Nuclei (%) [5]: 8% and 20% | Population Healthy Nuclei (%) [5]: 50% and 57% | Population Hoechst High Intensity Objects (%) [5]: 0% and 1% | Population Mitochondria Different-Phenotype (%) [5]: 1% and 2% | Population Mitotic Cells (%) [5]: 30% and 41% | Population Normal (%) [5]: 99% and 98% | Population Pyknosed Nuclei (%) [5]: 40% and 22% | Population Tubulin-Different-Phenotype (%) [5]: 47% and 22% | Total Cell Count [5]: 154 and 211 | Population Apoptotic (%) [6]: 66% and 69% | Population Fragmented Nuclei (%) [6]: 19% and 22% | Population Healthy Nuclei (%) [6]: 67% and 66% | Population Hoechst High Intensity Objects (%) [6]: 0% | Population Membrane Permeable-Phenotype (%) [6]: 9% and 2% | Population Mitochondria Different-Phenotype (%) [6]: 11% | Population Mitotic Cells (%) [6]: 33% and 30% | Population Normal (%) [6]: 99% | Population Pyknosed Nuclei (%) [6]: 12% and 10% | Population Tubulin-Different-Phenotype (%) [6]: 66% and 68% | Total Cell Count [6]: 210 and 211

Reference: ChEMBL document CHEMBL5303300, “EUbOPEN Chemogenomics Library - Multiplex” (2023)
